Measured values as given in paper PMC3747510 (Scientific Reports, 2013).
Numbering of substitutions follows the chain as printed.

Legend:
Assay type in all cases: biochemical
[1] = target: T1, SpLeuRS (Streptococcus pneumoniae serotype 4, UniProt Q97SS0); assay: Post-transfer editing; conditions: 5 or 50 μM ZCL039, 1 μM [3H]Met-SptRNALeu
T1 sequence (Q97SS0 1-833): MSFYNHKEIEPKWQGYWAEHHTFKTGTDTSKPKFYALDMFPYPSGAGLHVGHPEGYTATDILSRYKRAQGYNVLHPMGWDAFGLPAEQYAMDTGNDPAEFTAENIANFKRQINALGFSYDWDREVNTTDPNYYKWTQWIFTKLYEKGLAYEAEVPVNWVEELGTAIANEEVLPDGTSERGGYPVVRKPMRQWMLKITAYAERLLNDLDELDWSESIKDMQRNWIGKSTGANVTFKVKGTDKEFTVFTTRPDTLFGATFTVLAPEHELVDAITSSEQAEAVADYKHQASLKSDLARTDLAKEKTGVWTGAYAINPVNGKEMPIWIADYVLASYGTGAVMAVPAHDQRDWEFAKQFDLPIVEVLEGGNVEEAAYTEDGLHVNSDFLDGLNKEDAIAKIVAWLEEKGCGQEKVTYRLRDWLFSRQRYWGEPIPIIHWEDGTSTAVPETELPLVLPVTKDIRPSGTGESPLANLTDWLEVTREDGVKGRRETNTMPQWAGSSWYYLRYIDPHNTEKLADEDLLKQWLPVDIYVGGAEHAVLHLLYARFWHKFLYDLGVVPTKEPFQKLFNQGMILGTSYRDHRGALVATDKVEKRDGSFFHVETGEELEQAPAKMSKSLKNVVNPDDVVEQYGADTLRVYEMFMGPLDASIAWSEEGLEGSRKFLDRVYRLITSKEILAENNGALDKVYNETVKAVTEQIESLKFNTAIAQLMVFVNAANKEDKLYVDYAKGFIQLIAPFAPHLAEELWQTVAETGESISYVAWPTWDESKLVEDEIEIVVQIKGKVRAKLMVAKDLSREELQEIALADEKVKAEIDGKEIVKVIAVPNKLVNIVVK
In short: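 Enzyme and test compound were preincubated 20 min. Substrate was mischarged with the EcLeuRS-D345A editing mutant (30 min, 37°C), then acid-phenol extracted. Controls: DMSO, and no-enzyme spontaneous hydrolysis. Means of three experiments.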

[2] = target: T2, Human mitochondrial LeuRS (Homo sapiens, UniProt Q15031); assay: Aminoacylation inhibition
T2 sequence (Q15031 1-903): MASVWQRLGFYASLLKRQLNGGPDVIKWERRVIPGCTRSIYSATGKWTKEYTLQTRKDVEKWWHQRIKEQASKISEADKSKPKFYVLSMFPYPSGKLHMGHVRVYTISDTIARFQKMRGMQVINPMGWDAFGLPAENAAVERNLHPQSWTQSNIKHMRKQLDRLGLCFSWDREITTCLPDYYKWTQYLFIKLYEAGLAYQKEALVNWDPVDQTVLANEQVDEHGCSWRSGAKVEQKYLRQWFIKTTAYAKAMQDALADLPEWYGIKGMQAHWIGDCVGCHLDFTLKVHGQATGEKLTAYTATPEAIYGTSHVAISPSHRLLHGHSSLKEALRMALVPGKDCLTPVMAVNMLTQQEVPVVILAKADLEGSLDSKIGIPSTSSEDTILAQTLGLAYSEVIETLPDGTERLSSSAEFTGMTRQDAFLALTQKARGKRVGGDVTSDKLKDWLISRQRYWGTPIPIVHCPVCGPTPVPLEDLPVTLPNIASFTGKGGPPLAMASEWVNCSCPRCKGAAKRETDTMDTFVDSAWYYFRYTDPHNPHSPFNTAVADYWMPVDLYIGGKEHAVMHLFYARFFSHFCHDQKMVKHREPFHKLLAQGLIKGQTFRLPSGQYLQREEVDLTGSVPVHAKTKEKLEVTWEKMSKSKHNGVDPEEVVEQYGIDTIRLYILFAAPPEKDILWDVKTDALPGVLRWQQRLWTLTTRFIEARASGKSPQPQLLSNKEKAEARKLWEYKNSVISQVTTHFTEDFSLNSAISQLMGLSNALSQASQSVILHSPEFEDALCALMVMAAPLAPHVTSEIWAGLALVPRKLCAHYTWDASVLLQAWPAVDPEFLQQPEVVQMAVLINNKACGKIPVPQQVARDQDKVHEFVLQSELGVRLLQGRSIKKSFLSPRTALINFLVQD
In short: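 Human cytosolic or mitochondrial LeuRS, expressed in E. coli. Aminoacylation run at 30°C. At least six test-compound concentrations were tested, with enzyme amount set to form 10 pmol Leu-tRNALeu in 5 min. IC50 was taken from a fitted dose-response curve, as the mean of at least two independent experiments.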

[3] = target: T3, SpLeuRS C399S (Streptococcus pneumoniae serotype 4, UniProt Q97SS0, W399S); assay: Aminoacylation and deacylation by SpLeuRS C399S mutant; conditions: 50 μM ZCL039
T3 sequence (Q97SS0 1-833 W399S): T1 sequence (Q97SS0 1-833) with W399S

[4] = target: E. coli LeuRS (EcLeuRS) (Escherichia coli, UniProt P07813); assay: Aminoacylation inhibition
In short: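 Aminoacylation at 37°C with [3H]leucine, started with 4 mM ATP, in Tris-HCl pH 7.5 buffer. Each LeuRS was used at equal activity, i.e. forming 10 pmol Leu-tRNALeu in 5 min. At least six test-compound concentrations were tested. IC50 was taken from a fitted dose-response curve, as the mean of at least two independent experiments.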

Chain of E. coli LeuRS (EcLeuRS) (P07813 whole entry): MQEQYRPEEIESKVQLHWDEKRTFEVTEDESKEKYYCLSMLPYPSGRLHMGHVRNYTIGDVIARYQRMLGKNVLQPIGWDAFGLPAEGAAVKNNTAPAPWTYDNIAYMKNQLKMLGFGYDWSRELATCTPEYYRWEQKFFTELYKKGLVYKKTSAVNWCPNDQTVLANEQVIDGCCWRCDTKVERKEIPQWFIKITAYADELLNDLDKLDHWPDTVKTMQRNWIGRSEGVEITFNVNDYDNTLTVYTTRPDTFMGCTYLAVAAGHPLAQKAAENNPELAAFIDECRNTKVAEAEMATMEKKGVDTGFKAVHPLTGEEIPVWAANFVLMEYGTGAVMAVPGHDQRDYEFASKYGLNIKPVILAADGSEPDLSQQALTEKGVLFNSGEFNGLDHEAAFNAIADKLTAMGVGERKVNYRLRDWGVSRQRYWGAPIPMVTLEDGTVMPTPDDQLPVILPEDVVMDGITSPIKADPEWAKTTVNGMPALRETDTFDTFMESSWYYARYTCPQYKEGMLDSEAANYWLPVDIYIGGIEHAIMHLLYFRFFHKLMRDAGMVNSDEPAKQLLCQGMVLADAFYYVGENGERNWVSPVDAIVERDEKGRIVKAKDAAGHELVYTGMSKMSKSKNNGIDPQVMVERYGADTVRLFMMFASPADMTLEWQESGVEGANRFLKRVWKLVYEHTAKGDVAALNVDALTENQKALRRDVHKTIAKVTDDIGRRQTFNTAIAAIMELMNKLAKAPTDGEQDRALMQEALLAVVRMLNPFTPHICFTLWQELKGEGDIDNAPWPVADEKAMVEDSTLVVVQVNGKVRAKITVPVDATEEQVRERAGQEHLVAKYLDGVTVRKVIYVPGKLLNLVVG

## OB1OCc2ccc(C(O)c3ccccc3)cc21 (centres unmarked) [ZCL039, [6-(1-phenyl-1-hydroxylmethyl)]-1,3-dihydro-1-hydroxy-2,1-benzoxaborole]
[1]
  Effect on hydrolysis of mischarged Met-SptRNALeu (editing): severely block
[2]
  IC50: > 250 µM
[3]
  Sensitivity of C399S mutant to ZCL039: comparable to the wild-type SpLeuRS
[4]
  IC50: 8.25 ± 1.2 µM
[4]; printed as higher
  IC50 towards SpLeuRS relative to EcLeuRS: 5 fold
